The source made the active and inactive calls. The calls are words filed in the database; no cut-off is given here.
Tests used:
[1] = biological target: 5-hydroxytryptamine receptor 2A (Rattus norvegicus, UniProt P14842); experiment: Displacement of [3H]Ketanserin from rat cortex 5-HT2A receptor by liquid scintillation counter
How it was run: (§1)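 Competition binding. 5-HT1A: rat hippocampus, [3H]-8-OH-DPAT. 5-HT2A: rat cortex, [3H]-ketanserin. D2: rat striatum, [3H]-spiperone. 5-HT6: human receptor stably in HEK293, [3H]-LSD. 5-HT7: human receptor stably in HEK293, [3H]-5-CT. Vacuum filtration on GF/B filters, ice-cold washes, scintillation counting.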

[2] = biological target: T1, 5-hydroxytryptamine receptor 1A (Rattus norvegicus, UniProt P19327); experiment: Displacement of [3H]8-OH-DPAT from rat hippocampus 5-HT1A receptor by liquid scintillation counter; format: tissue-based; how it was run: as §1
T1 sequence (P19327 whole entry): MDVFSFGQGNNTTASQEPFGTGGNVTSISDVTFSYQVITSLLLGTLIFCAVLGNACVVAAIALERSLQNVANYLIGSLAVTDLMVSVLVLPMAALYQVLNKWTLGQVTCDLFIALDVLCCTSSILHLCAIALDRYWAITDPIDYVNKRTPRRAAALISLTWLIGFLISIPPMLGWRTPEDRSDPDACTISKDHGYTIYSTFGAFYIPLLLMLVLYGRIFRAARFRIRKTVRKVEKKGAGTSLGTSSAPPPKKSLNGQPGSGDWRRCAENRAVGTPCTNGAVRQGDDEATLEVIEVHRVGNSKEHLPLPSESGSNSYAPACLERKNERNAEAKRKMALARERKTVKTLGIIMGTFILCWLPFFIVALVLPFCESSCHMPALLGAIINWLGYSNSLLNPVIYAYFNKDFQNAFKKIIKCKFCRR

[3] = tested on: Rattus norvegicus; experiment: Anxiolytic activity in Wistar rat assessed as increase in open arm entries at 5 mg/kg after 5 mins by plus-maze test (reference value: 26.3 +/- 2.1 %); format: functional
[4] = tested on: Rattus norvegicus; experiment: Anxiolytic activity in Wistar rat assessed as increase in open arm entries at 2.5 mg/kg after 5 mins by plus-maze test (reference value: 26.3 +/- 2.1 %); format: functional
[5] = tested on: Rattus norvegicus; experiment: Anxiolytic activity in Wistar rat assessed as increase in open arm entries at 1.25 mg/kg after 5 mins by plus-maze test (reference value: 26.3 +/- 2.1 %); format: functional
[6] = tested on: Rattus norvegicus; experiment: Anxiolytic activity in Wistar rat assessed as increase in time spent in open arms at 5 mg/kg after 5 mins by plus-maze test (reference value: 13 +/- 2.3 %); format: functional
[7] = tested on: Rattus norvegicus; experiment: Anxiolytic activity in Wistar rat assessed as increase in time spent in open arms at 2.5 mg/kg after 5 mins by plus-maze test (reference value: 13 +/- 2.3 %); format: functional
[8] = tested on: Rattus norvegicus; experiment: Anxiolytic activity in Wistar rat assessed as increase in time spent in open arms at 1.25 mg/kg after 5 mins by plus-maze test (reference value: 13 +/- 2.3 %); format: functional
[9] = tested on: Mus musculus; experiment: Antidepressant activity in Swiss albino mouse assessed as reduction in immobility time at 20 mg/kg measured for 4 mins by forced swim test; format: functional; design: scale not given: the % may be the effect or the level left
How it was run: (§2)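 Porsolt forced swim in male Swiss albino mice. Drugs ip (10 ml/kg; 1% Tween 80 suspension, imipramine in water) 30 min before. Cylinder 25 cm high, 10 cm diameter, 6 cm water at 23–25 °C, 6 min session; immobility scored over final 4 min. 5–10 mice/dose; one-way ANOVA with Bonferroni.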

[10] = tested on: Mus musculus; experiment: Antidepressant activity in Swiss albino mouse assessed as reduction in immobility time at 10 mg/kg measured for 4 mins by forced swim test; format: functional; design: scale not given: the % may be the effect or the level left; how it was run: as §2
[11] = biological target: 5-hydroxytryptamine receptor 7 (Homo sapiens, UniProt P34969); experiment: Displacement of [3H]5-CT form human cloned 5HT7 receptor expressed in human HEK293 cells by liquid scintillation counter; format: cell-based; how it was run: as §1
5-hydroxytryptamine receptor 7, sequence (P34969 whole entry): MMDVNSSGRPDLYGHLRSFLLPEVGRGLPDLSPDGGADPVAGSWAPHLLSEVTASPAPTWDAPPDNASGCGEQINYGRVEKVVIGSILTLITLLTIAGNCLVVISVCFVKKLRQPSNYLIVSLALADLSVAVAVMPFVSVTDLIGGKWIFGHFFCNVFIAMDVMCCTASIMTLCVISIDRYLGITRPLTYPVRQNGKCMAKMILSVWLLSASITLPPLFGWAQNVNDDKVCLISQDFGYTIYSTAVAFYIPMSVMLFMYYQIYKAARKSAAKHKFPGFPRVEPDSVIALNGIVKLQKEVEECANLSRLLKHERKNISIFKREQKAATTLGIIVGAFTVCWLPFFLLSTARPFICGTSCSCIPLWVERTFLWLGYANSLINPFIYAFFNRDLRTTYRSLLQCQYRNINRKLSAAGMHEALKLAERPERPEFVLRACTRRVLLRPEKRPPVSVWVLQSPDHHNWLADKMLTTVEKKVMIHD

[12] = biological target: 5-hydroxytryptamine receptor 6 (Homo sapiens, UniProt P50406); experiment: Displacement of [3H]-LSD from human full length cloned 5HT6 receptor expressed in human HEK293 cells by liquid scintillation counter; format: cell-based; how it was run: as §1
5-hydroxytryptamine receptor 6, sequence (P50406 whole entry): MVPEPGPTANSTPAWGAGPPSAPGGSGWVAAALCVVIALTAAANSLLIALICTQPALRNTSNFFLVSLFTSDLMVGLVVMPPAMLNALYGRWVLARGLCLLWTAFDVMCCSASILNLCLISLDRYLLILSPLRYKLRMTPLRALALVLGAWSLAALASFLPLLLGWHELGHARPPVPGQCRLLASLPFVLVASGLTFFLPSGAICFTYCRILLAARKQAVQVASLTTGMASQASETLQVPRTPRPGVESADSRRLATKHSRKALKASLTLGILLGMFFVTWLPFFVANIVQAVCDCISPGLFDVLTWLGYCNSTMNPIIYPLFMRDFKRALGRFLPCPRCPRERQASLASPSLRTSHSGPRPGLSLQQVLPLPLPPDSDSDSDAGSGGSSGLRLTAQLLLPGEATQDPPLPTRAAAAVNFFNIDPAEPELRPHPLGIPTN

[13] = Selectivity ratio of compound Ki for rat hippocampus 5-HT1A receptor to human 5HT7 receptor; format: tissue-based
How it was run: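 Ratio of Ki values from competition binding: rat hippocampus 5-HT1A with [3H]-8-OH-DPAT versus human 5-HT7 in HEK293 with [3H]-5-CT; Ki by Cheng–Prusoff from 7–9 concentrations in triplicate.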

[14] = biological target: T2, D(4) dopamine receptor (Homo sapiens) (UniProt P21917); experiment: Displacement of [3H]-methylspiperone from human cloned dopamine D4 receptor expressed in HEK293 cells at 10 '-7 M by liquid scintillation counter; format: cell-based
T2 sequence (whole entry): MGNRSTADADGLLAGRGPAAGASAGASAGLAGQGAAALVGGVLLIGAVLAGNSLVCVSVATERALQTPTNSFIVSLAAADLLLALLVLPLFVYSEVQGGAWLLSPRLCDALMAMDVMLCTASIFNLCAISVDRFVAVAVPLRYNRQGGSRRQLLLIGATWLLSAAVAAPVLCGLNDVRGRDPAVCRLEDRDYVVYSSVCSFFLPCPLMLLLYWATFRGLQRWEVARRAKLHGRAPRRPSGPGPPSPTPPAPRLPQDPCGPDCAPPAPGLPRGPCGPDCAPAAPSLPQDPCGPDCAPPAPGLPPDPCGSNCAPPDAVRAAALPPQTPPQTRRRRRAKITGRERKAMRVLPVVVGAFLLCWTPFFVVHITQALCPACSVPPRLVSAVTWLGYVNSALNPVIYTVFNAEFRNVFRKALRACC

[15] = biological target: D(3) dopamine receptor (Homo sapiens) (UniProt P35462); experiment: Displacement of [3H]-methylspiperone from human cloned dopamine D3 receptor expressed in HEK293 cells at 10 '-6 M by liquid scintillation counter; format: cell-based
D(3) dopamine receptor (Homo sapiens), sequence (P35462 whole entry): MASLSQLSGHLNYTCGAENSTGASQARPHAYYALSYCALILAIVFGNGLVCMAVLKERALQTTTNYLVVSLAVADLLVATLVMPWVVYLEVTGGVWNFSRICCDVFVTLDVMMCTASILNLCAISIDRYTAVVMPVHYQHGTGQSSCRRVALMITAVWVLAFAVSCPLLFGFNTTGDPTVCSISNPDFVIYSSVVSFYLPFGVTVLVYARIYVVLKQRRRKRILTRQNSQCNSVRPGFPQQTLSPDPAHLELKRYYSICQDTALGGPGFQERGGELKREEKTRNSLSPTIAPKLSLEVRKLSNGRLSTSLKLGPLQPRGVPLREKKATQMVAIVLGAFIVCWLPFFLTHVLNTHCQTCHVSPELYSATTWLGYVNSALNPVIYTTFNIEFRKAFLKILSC

[16] = biological target: D(3) dopamine receptor (Homo sapiens) (UniProt P35462); experiment: Displacement of [3H]-methylspiperone from human cloned dopamine D3 receptor expressed in HEK293 cells at 10 '-7 M by liquid scintillation counter; format: cell-based
[17] = tested on: Mus musculus; experiment: Antipsychotic activity in CD1 mouse assessed as reduction in spontaneous locomotor activity measuring number of crossings at 0.5 to 1 mg/kg every 5 mins for 1 hr; format: functional, organism-based
How it was run: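 Male CD-1 mice; compound or reference ip 30 min before test plus vehicle. After 30 min habituation in individual cages, crossings counted over 1 h, recorded every 5 min; mean ± SEM; one-way ANOVA, Bonferroni.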

[18] = organism: Mus musculus; experiment: Antipsychotic activity in CD1 mouse assessed as inhibition of MK-801-induced hyperactivity measuring number of crossings measured every 5 mins for 1 hr; format: functional, organism-based
How it was run: (§3)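 Male CD-1 mice, one per cage, habituated 30 min; photobeam crossings (ambulation) then counted over 1 h, logged every 5 min. Drugs suspended in 1% aqueous Tween 80 and given ip at 10 ml/kg, 30 min before test. For hyperactivity, MK-801 (0.2 mg/kg, in distilled water) was given ip 15 min before test. 5–10 mice/dose; mean ± SEM, one-way ANOVA with Bonferroni test.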

[19] = tested on: Mus musculus; experiment: Antipsychotic activity in CD1 mouse assessed as reduction in spontaneous locomotor activity measuring number of crossings at 1.25 to 5 mg/kg every 5 mins for 1 hr; format: functional, organism-based; how it was run: as §3
[20] = tested on: Mus musculus; experiment: […] activity in ip dosed Swiss albino mouse assessed as inhibition of DOI-induced head twitches administered 20 mins before DOI challenge measured for 20 mins; format: functional; conditions: for ED50: read-out: ID50 (the source's name)
[21] = tested on: Mus musculus; experiment: Antidepressant activity in mouse assessed as spontaneous locomotor activity 10 to 30 mg/kg; format: functional, organism-based
How it was run: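 Swiss albino mice given the forced swim doses ip 30 min before; placed individually in cages and channel crossings counted from 2 to 6 min with a multichannel activity monitor, matching the swim test observation period.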

[22] = tested on: Mus musculus; experiment: […] activity in Swiss albino mouse assessed as inhibition of apomorphine-induced climbing behavior administered 10 mins before apomorphine challenge measured for 2 mins; format: functional
How it was run: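 Male Swiss albino mice; compounds ip in 1% Tween 80 suspension, 10 min before apomorphine 3 mg/kg. Climbing time (2–4 paws on bar wall) recorded for 2 min starting 20 min after apomorphine.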

[23] = biological target: T2, D(4) dopamine receptor (Homo sapiens); experiment: Displacement of [3H]-methylspiperone from human cloned dopamine D4 receptor expressed in HEK293 cells at 10 '-6 M by liquid scintillation counter; format: cell-based
[24] = biological target: D(2) dopamine receptor (Rattus norvegicus, UniProt P61169); experiment: Displacement of [3H]-spiperone from rat striatum dopamine D2 receptor by liquid scintillation counter; how it was run: as §1
D(2) dopamine receptor, sequence (P61169 whole entry): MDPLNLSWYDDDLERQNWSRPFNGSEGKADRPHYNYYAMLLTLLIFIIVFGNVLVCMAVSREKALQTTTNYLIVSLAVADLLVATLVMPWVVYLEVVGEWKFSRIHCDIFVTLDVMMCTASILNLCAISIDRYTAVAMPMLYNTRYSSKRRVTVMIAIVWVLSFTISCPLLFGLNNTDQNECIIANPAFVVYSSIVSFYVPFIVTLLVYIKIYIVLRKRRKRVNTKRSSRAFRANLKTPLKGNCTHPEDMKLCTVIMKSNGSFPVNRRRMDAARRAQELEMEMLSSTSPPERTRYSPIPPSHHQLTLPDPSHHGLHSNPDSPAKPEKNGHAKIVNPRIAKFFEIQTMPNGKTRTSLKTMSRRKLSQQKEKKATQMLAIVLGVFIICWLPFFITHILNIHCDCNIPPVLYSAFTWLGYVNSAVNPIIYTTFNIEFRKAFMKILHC

5-hydroxytryptamine receptor 2A, sequence (P14842 whole entry): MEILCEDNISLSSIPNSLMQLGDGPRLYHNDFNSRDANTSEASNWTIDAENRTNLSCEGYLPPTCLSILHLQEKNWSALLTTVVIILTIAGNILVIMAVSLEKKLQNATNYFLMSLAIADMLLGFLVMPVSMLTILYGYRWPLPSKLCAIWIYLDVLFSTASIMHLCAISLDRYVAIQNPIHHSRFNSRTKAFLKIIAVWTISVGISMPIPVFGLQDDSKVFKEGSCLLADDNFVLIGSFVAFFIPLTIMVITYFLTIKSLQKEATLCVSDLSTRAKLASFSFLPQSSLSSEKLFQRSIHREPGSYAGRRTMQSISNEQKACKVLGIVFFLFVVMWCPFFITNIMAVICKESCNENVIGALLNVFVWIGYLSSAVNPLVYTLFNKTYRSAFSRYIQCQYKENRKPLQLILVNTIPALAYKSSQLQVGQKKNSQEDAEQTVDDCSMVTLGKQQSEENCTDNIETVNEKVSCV

O=S(=O)(NCCCN1CCN(c2cccc(Cl)c2)CC1)c1cnc2ccccc2c1
Ki [1]: 206 nM

O=S(=O)(NCCCCN1CCN(c2ccc(Cl)cc2)CC1)c1ccc2ncccc2c1
Ki [2]: 2030 nM
Ki [1]: 44 nM

CN1C(=O)CN=C(c2ccccc2)c2cc(Cl)ccc21 [DIAZEPAM]
Activity [3]: 35.4%
Activity [4]: 46.6%
Activity [5]: 63.7%
Activity [6]: 21.8%
Activity [7]: 28.5%
Activity [8]: 29.7%

O=S(=O)(c1cnc2ccccc2c1)N1CCC(CN2CCN(c3ccc(Cl)cc3)CC2)CC1
Ki [2]: 462 nM
Ki [1]: 6000 nM

CN(C)CCCN1c2ccccc2CCc2ccccc21.Cl [IMIPRAMINE HYDROCHLORIDE]
Activity [9]: 52%
Activity [10]: 26.5%

O=S(=O)(NCCCCN1CCN(c2cccc(Cl)c2)CC1)c1cccc2cccnc12
Ki [11]: 25 nM
Ki [12]: 3760 nM
Ki [2]: 74 nM
Ki [1]: 152 nM

O=S(=O)(NCCCCN1CCN(c2cccc(Cl)c2)CC1)c1cccc2ccccc12
Ratio Ki [13]: 10
Ki [11]: 36 nM
Ki [12]: 127 nM
Ki [2]: 397 nM
Ki [1]: 268 nM

O=S(=O)(NCCCCN1CCN(c2cccc(Cl)c2)CC1)c1cnc2ccccc2c1
inhibition [14]: 30%
inhibition [15]: 94%
inhibition [16]: 70%
Ki [1]: 22 nM

O=C(CCCN1CCC(O)(c2ccc(Cl)cc2)CC1)c1ccc(F)cc1
Activity [17]: Active
inhibition [18]: Dose-dependent effect

O=S(=O)(c1ccc2cccnc2c1)N1CCC(CN2CCN(c3ccc(Cl)cc3)CC2)CC1
Ki [2]: 338 nM
Ki [1]: 761 nM

O=S(=O)(NCCCCN1CCN(c2ccc(Cl)cc2)CC1)c1ccc2cccnc2c1
Ki [11]: 381 nM
Ki [12]: 1730 nM
Ki [2]: 868 nM
Ki [1]: 63 nM

CN1CCN(C2=Nc3cc(Cl)ccc3Nc3ccccc32)CC1
Activity [19]: Active
inhibition [18]: Dose-dependent effect

O=S(=O)(NCCCCN1CCN(c2cccc(Cl)c2)CC1)c1ccc2ncccc2c1
Ki [1]: 42 nM

O=C(c1ccc(F)cc1)C1CCN(CCn2c(=O)[nH]c3ccccc3c2=O)CC1 [KETANSERIN]
ED50 [20]: 0.12 mg/kg

Cl.O=S(=O)(c1cnc2ccccc2c1)N1CCC(CCN2CCN(c3ccc(Cl)cc3)CC2)CC1
Activity [21]: inactive
inhibition [22]: Dose-dependent effect
ED50 ([22]; read-out: ID50 (the source's name)): 25 mg/kg
inhibition [20]: Dose-dependent effect
ED50 [20]: 5.12 mg/kg
inhibition [23]: 90%
inhibition [14]: 63%
inhibition [15]: 90%
inhibition [16]: 52%
Ki [24]: 56 nM
Ratio Ki [13]: 207
Ki [11]: 40 nM
Ki [12]: 24800 nM
Ki [2]: 8300 nM
Ki [1]: 31 nM

O=S(=O)(NCCCN1CCN(c2ccc(Cl)cc2)CC1)c1cncc2ccccc12
Ki [2]: 888 nM

O=S(=O)(NCCCCN1CCN(c2ccc(Cl)cc2)CC1)c1cncc2ccccc12
Ki [2]: 1000 nM
Ki [1]: 211 nM

O=S(=O)(NCCCCN1CCN(c2ccc(Cl)cc2)CC1)c1cnc2ccccc2c1
inhibition [23]: 78%
inhibition [14]: 37%
inhibition [15]: 82%
inhibition [16]: 46%
Ki [2]: 771 nM
Ki [1]: 56 nM

O=S(=O)(NCCCCN1CCN(c2cccc(Cl)c2)CC1)c1ccc2ccccc2c1
Ki [2]: 497 nM
Ki [1]: 22 nM

O=S(=O)(NCCCCCN1CCN(c2ccc(Cl)cc2)CC1)c1cnc2ccccc2c1
Ki [2]: 5800 nM
Ki [1]: 114 nM

Source: ChEMBL document CHEMBL1949570, “Quinoline- and isoquinoline-sulfonamide derivatives of LCAP as potent CNS multi-receptor-5-HT1A/5-HT2A/5-HT7 and D2/D3/D4-agents: the synthesis and pharmacological evaluation” (Bioorg Med Chem, 2012)
